# Source: ChEMBL document CHEMBL3393016, “Development of novel Asf1-H3/H4 inhibitors” (Bioorg Med Chem Lett, 2015)
# Active and inactive are the calls of the source. No cut-off for these calls is given here.
# Target: T1, Histone chaperone ASF1A (Homo sapiens, UniProt Q9Y294)
# Assay: Inhibition of globular core domain of Asf1 (unknown origin) binding with H3/H4 after 15 to 30 mins by ELISA assay
# Procedure, shortened: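 Wells coated with H3/H4 dimer at 1 μg/mL in PBS-T at 4°C overnight, then blocked with 5% milk in PBS-T. Asf1 globular core at 5 μM preincubated with compound at 100 μM (or various concentrations) for 1 h at 4°C. Samples diluted in 10 mM Tris pH 7.9, 1 mM DTT and bound to plate 1 h at room temperature. Bound Asf1 detected with anti-Asf1 and HRP secondary antibodies, then TMB for 15–30 min; OD read at 450 nm.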
# T1 sequence (Q9Y294 whole entry, the tested form may be a part): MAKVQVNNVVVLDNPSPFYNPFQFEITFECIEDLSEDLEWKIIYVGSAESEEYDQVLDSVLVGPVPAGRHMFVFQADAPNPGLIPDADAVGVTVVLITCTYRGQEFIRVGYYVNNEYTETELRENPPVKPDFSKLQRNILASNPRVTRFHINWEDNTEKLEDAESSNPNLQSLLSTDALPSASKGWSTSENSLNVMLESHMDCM
row,Compound,inhibition
1,COc1cc(C2C(Cl)C(=O)N2NC(=O)c2ccc(N)cc2)cc(Br)c1O (configuration not stated),Active
2,COc1ccc(-c2cc([C@@H](O)[C@@H]3CCCCN3)c3ccccc3n2)cc1 (racemic),Active

# System: MDA-MB-231
# Assay: Cytotoxicity against human MDA-MB-231 cells assessed as inhibition of cell viability at 24 uM after 24 hrs by trypan blue exclusion assay
# Format: functional, cell-based
# Procedure, shortened: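 MDA-MB-231 cells grown to 80% confluence, seeded at 1.5 × 10^5 cells/mL and incubated overnight. Medium then replaced with serum-free medium containing drug at 24 μM. After 1 h, FBS added to each well. Viable cell density counted by trypan blue exclusion after a further 24 h. Viability expressed as percent of DMSO-only control.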
row,Compound,inhibition
1,COc1ccc(-c2cc(C(=O)N3CCOCC3)c3ccccc3n2)cc1,inactive
2,COc1ccc(-c2cc(C(=O)N3CCCCC3)c3ccccc3n2)cc1,inactive
3,COc1ccc(-c2cc(C(=O)N(C)C)c3ccccc3n2)cc1,inactive
4,COc1ccc(-c2cc([C@@H](O)[C@@H]3CCCCN3)c3ccccc3n2)cc1 (racemic),Active
5,COc1ccc(-c2cc(C(=O)NCCO)c3ccccc3n2)cc1,inactive
6,COc1ccc(-c2cc(C(=O)C3CCCCN3)c3ccccc3n2)cc1 (configuration not stated),inactive
7,COc1ccc(-c2cc([C@H](O)[C@@H]3CCCCN3)c3ccccc3n2)cc1 (racemic),Active
8,CCN(CC)C(=O)c1cc(-c2ccc(OC)cc2)nc2ccccc12,inactive

# Target: T1, Histone chaperone ASF1A
# Assay: Inhibition of His-tagged human Asf1a binding with H3/H4 assessed as fluorescence intensity after 30 mins by ALPHA assay
row,Compound,IC50 [µM]
1,COc1cc(/C=N/NC(=O)c2ccc(NC(=O)c3ccccc3)c(COCCN(C)C)c2)cc(Br)c1O,> 100
2,COc1cc(CNNC(=O)c2ccc(NC(=O)c3ccccc3)cc2)cc(Br)c1O,> 100
3,O=C(N/N=C/c1cccc(OCCN2CCOCC2)c1)c1ccc(NC(=O)c2ccccc2)cc1,> 100
4,COc1cc(/C=N/NC(=O)C2CCNCC2)cc(Br)c1O,> 100
5,COc1cc(/C=N/NC(=O)c2ccc(NC(=O)c3ccccc3)cc2)ccc1O,> 100
6,COc1cc(/C=N/NC(=O)C2CCOCC2)cc(Br)c1O,> 100
7,COc1cc(/C=N/NC(=O)Cc2ccc(NC(=O)c3ccccc3)cc2)cc(Br)c1O,> 100
8,COc1cc(CCNC(=O)c2ccc(NC(=O)c3ccccc3)cc2)cc(Br)c1O,> 100
9,COc1cc(C/C=N/NC(=O)c2ccc(NC(=O)c3ccccc3)cc2)cc(Br)c1O,> 100
10,COc1cc(/C=N/NC(=O)c2ccc(NC(C)=O)cc2)cc(Br)c1O,> 100
11,COc1cc(/C=N/NC(=O)c2ccccc2)cc(Br)c1O,> 100
12,O=C(N/N=C/c1ccncc1)c1ccc(NC(=O)c2ccccc2)cc1,> 100
13,COc1cc(/C=N/NC(=O)c2ccncc2)cc(Br)c1O,> 100
14,COc1cc(/C=N/NC(=O)c2ccc(NC(C)=O)nc2)cc(Br)c1O,> 100
15,COc1cc(/C=N/NC(=O)c2ccc(NC(=O)c3ccccc3)cc2)ccn1,> 100
16,O=C(N/N=C/c1cc(Br)ccc1O)c1ccncc1,0.6
17,COc1cc(/C=N/N(C)C(=O)c2ccc(NC(=O)c3ccccc3)cc2)cc(Br)c1O,> 12
